Assay results taken from ChEMBL document CHEMBL4330148, “Discovery and Characterization of Cyclic and Acyclic Trypsin Inhibitors from Momordica dioica” (J Nat Prod, 2019).
Active and inactive are the calls of the source. The rule behind the calls is not given here. Bridge positions count the residues as written; N and C are the ends. Peptide text beside a SMILES is read from it.

Experiments:
[1] = organism: Bos taurus; experiment: Inhibition of bovine pancreatic trypsin at 0.1 to 100 uM preincubated for 30 mins followed by L-BAPNA substrate addition and measured after 10 mins
How it was run: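 Bovine pancreatic trypsin was dissolved in 1 mM HCl and diluted to 0.45 mg/mL in 50 mM Tris, 20 mM CaCl2, pH 8.2. Peptides (1 mM stock, eight-point 2-fold dilutions) were preincubated with trypsin for 30 min at 37 °C. L-BAPNA (0.435 mg/mL, 1% DMSO) was added for 10 min at room temperature, the reaction was stopped with 30% HOAc, and A410 was read. MCoTI-II was the reference inhibitor. Triplicate.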

[2] = Cytotoxicity against Spodoptera frugiperda Sf9 cells after 3 hrs by MTT assay; conditions: sf9, 3 h
[3] = tested on: PC-3; experiment: Cytotoxicity against human PC3 cells after 24 hrs by MTT assay; format: cell-based; conditions: pc-3, 24 h
How it was run: (§1)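 HT-29, MCF7 and PC-3 cells were grown in DMEM with 10% FBS and 1% penicillin–streptomycin at 37 °C under 5% CO2. They were seeded at 2000 cells/well and grown 24 h. Peptides were added in triplicate at final concentrations of 0.05–100 μM for 24 h. 1% Triton X-100 and medium alone served as controls. MTT (5 mg/mL in PBS) was added for 4 h, formazan was dissolved in DMSO, and absorbance was read at 570 nm.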

[4] = tested on: MCF7; experiment: Cytotoxicity against human MCF7 cells after 24 hrs by MTT assay; format: cell-based; conditions: mcf7, 24 h; how it was run: as §1
[5] = tested on: HT-29; experiment: Cytotoxicity against human HT-29 cells after 24 hrs by MTT assay; format: cell-based; conditions: ht-29, 24 h; how it was run: as §1
[6] = Stability in 100% human serum at 30 uM after 24 hrs by RP-HPLC analysis; format: ADME, cell-free
[7] = Drug metabolism in 100% human serum at 30 uM up to 4 hrs by RP-HPLC analysis; format: ADME, cell-free

Row | inhibition [1] | Stability [6] | Drug metabolism [7] | Compound | Activity [2] | Activity [3] | Activity [4] | Activity [5]
1 | Active |  |  | CC[C@H](C)[C@@H]1NC(=O)[C@H](CCCNC(=N)N)NC(=O)[C@@H]2CCCN2C(=O)[C@@H]2CSSC[C@@H]3NC(=O)[C@H](C)NC(=O)[C@H](CO)NC(=O)[C@@H]4CCCN4C(=O)[C@@H]4CSSC[C@H](NC(=O)[C@H](Cc5ccc(O)cc5)NC(=O)CNC(=O)[C@H](CC(N)=O)NC(=O)CNC(=O)[C@H](CCC(N)=O)NC(=O)[C@H](CSSC[C@H](NC(=O)[C@H](CCCCN)NC(=O)[C@H](CCC(N)=O)NC(=O)[C@H](CC(C)C)NC1=O)C(=O)N[C@@H](CCCNC(=N)N)C(=O)N[C@@H](CCCNC(=N)N)C(=O)N[C@@H](CC(N)=O)C(=O)N[C@@H](CO)C(=O)N[C@@H](CC(=O)O)C(=O)N4)NC(=O)[C@H](C(C)C)NC3=O)C(=O)NCC(=O)N[C@@H](CO)C(=O)NCC(=O)N[C@@H](CO)C(=O)N[C@H](CC(=O)O)C(=O)NCC(=O)NCC(=O)N[C@@H](C)C(=O)N2 |  |  |  | 
2 |  | Stable |  | CC[C@H](C)[C@@H]1NC(=O)[C@H](CCCCN)NC(=O)[C@@H]2CCCN2C(=O)[C@@H]2CSSC[C@@H]3NC(=O)[C@H](C)NC(=O)CNC(=O)[C@@H]4CCCN4C(=O)[C@@H]4CSSC[C@H](NC(=O)[C@H](Cc5ccc(O)cc5)NC(=O)CNC(=O)[C@H](CC(N)=O)NC(=O)CNC(=O)[C@H](CCC(N)=O)NC(=O)[C@H](CSSC[C@H](NC(=O)[C@H](CCCCN)NC(=O)[C@H](CCC(N)=O)NC(=O)[C@H](CC(C)C)NC1=O)C(=O)N[C@@H](CCCNC(=N)N)C(=O)N[C@@H](CCCNC(=N)N)C(=O)N[C@@H](CC(=O)O)C(=O)N[C@@H](CO)C(=O)N[C@@H](CC(=O)O)C(=O)N4)NC(=O)[C@H](C(C)C)NC3=O)C(=O)NCC(=O)N[C@@H](CO)C(=O)NCC(=O)N[C@@H](CO)C(=O)N[C@@H](CC(=O)O)C(=O)NCC(=O)NCC(=O)N[C@@H](C)C(=O)N2 | Non-Toxic | Non-Toxic | Non-Toxic | Non-Toxic
3 |  | Stable |  | CC[C@H](C)[C@@H]1NC(=O)[C@H](CCCNC(=N)N)NC(=O)[C@@H]2CCCN2C(=O)[C@@H]2CSSC[C@@H]3NC(=O)[C@H](C)NC(=O)[C@H](CO)NC(=O)[C@@H]4CCCN4C(=O)[C@@H]4CSSC[C@H](NC(=O)[C@H](Cc5ccc(O)cc5)NC(=O)CNC(=O)[C@H](CC(N)=O)NC(=O)CNC(=O)[C@H](CCC(N)=O)NC(=O)[C@H](CSSC[C@H](NC(=O)[C@H](CCCCN)NC(=O)[C@H](CCC(N)=O)NC(=O)[C@H](CC(C)C)NC1=O)C(=O)N[C@@H](CCCNC(=N)N)C(=O)N[C@@H](CCCNC(=N)N)C(=O)N[C@@H](CC(N)=O)C(=O)N[C@@H](CO)C(=O)N[C@@H](CC(=O)O)C(=O)N4)NC(=O)[C@H](C(C)C)NC3=O)C(=O)NCC(=O)N[C@@H](CO)C(=O)NCC(=O)N[C@@H](CO)C(=O)N[C@@H](CC(=O)O)C(=O)NCC(=O)NCC(=O)N[C@@H](C)C(=O)N2 | Non-Toxic | Non-Toxic | Non-Toxic | Non-Toxic
4 | Active | Stable |  | CC[C@H](C)[C@@H]1NC(=O)[C@@H]2CSSC[C@@H]3NC(=O)[C@H](C)NC(=O)CNC(=O)CNC(=O)[C@H](CC(=O)O)NC(=O)[C@H](CO)NC(=O)CNC(=O)[C@H](CO)NC(=O)CNC(=O)[C@@H]4CSSC[C@H](NC(=O)[C@H](CC(=O)O)NC(=O)[C@H](CO)NC(=O)[C@H](CC(=O)O)NC(=O)[C@H](CCCNC(=N)N)NC(=O)[C@H](CCCNC(=N)N)NC(=O)[C@H](CSSC[C@H](NC1=O)C(=O)N[C@@H](CCCNC(=N)N)C(=O)NCC(=O)N[C@@H](CC(N)=O)C(=O)NCC(=O)N[C@@H](Cc1ccc(O)cc1)C(=O)N4)NC(=O)[C@H](CCCNC(=N)N)NC(=O)[C@H](CCC(N)=O)NC(=O)[C@H](CC(C)C)NC(=O)[C@H]([C@@H](C)CC)NC(=O)[C@H](CCCCN)NC(=O)[C@@H]1CCCN1C3=O)C(=O)N1CCC[C@H]1C(=O)NCC(=O)N[C@@H](C)C(=O)N2 (cyclo(ACICRGNGYCGSGSDGGACPKILQRCRRDSDCPG); disulfide 2-19, 4-26, 10-32) | Non-Toxic | Non-Toxic | Non-Toxic | Non-Toxic
5 |  | Stable |  | CC[C@H](C)[C@@H]1NC(=O)[C@@H]2CSSC[C@H](NC(=O)[C@@H](NC(=O)[C@H](CCCNC(=N)N)NC(=O)[C@@H]3CCC(=O)N3)C(C)C)C(=O)N3CCC[C@H]3C(=O)N[C@@H](CCCNC(=N)N)C(=O)N[C@@H]([C@@H](C)CC)C(=O)N[C@@H](CC(C)C)C(=O)N[C@@H](CCCCN)C(=O)N[C@@H](CCCCN)C(=O)N[C@H]3CSSC[C@H](NC1=O)C(=O)N[C@@H](CCC(N)=O)C(=O)NCC(=O)N[C@@H](CC(N)=O)C(=O)NCC(=O)N[C@@H](Cc1ccc(O)cc1)C(=O)N[C@H](C(=O)NCC(N)=O)CSSC[C@H](NC(=O)[C@H](CC(=O)O)NC(=O)[C@H](CO)NC(=O)[C@H](CC(=O)O)NC(=O)[C@H](CCCNC(=N)N)NC(=O)[C@H](CCCNC(=N)N)NC3=O)C(=O)N1CCC[C@H]1C(=O)NCC(=O)N[C@@H](CCC(=O)O)C(=O)N2 | Non-Toxic | Non-Toxic | Non-Toxic | Non-Toxic
6 |  |  | Metabolite_Detected | H-WQELYQLKY-OH |  |  |  | 
7 | Active |  |  | CC[C@H](C)[C@@H]1NC(=O)[C@@H]2CSSC[C@H](NC(=O)[C@@H](NC(=O)[C@@H](CCCNC(=N)N)NC(=O)C3CCC(=O)N3)C(C)C)C(=O)N3CCC[C@H]3C(=O)N[C@@H](CCCNC(=N)N)C(=O)N[C@@H]([C@@H](C)CC)C(=O)N[C@@H](CC(C)C)C(=O)N[C@@H](CCCCN)C(=O)N[C@@H](CCCCN)C(=O)N[C@H]3CSSC[C@H](NC1=O)C(=O)N[C@@H](CCC(N)=O)C(=O)NCC(=O)N[C@@H](CC(N)=O)C(=O)NCC(=O)N[C@@H](Cc1ccc(O)cc1)C(=O)N[C@H](C(=O)NCC(N)=O)CSSC[C@H](NC(=O)[C@H](CC(=O)O)NC(=O)[C@H](CO)NC(=O)[C@H](CC(=O)O)NC(=O)[C@H](CCCNC(=N)N)NC(=O)[C@H](CCCNC(=N)N)NC3=O)C(=O)N1CCC[C@H]1C(=O)NCC(=O)N[C@@H](CCC(=O)O)C(=O)N2 (some centres not stated) |  |  |  | 
8 | Active |  |  | CC[C@H](C)[C@@H]1NC(=O)[C@H](CCCCN)NC(=O)[C@@H]2CCCN2C(=O)[C@@H]2CSSC[C@@H]3NC(=O)[C@H](C)NC(=O)CNC(=O)[C@@H]4CCCN4C(=O)[C@@H]4CSSC[C@H](NC(=O)[C@H](Cc5ccc(O)cc5)NC(=O)CNC(=O)[C@H](CC(N)=O)NC(=O)CNC(=O)[C@H](CCC(N)=O)NC(=O)[C@H](CSSC[C@H](NC(=O)[C@H](CCCCN)NC(=O)[C@H](CCC(N)=O)NC(=O)[C@H](CC(C)C)NC1=O)C(=O)N[C@@H](CCCNC(=N)N)C(=O)N[C@@H](CCCNC(=N)N)C(=O)N[C@@H](CC(=O)O)C(=O)N[C@@H](CO)C(=O)N[C@@H](CC(=O)O)C(=O)N4)NC(=O)[C@H](C(C)C)NC3=O)C(=O)NCC(=O)N[C@@H](CO)C(=O)NCC(=O)N[C@@H](CO)C(=O)N[C@H](CC(=O)O)C(=O)NCC(=O)NCC(=O)N[C@@H](C)C(=O)N2 |  |  |  | 
9 | Active | Stable |  | CC[C@H](C)[C@@H]1NC(=O)[C@@H]2CSSC[C@@H]3NC(=O)[C@H](C)NC(=O)CNC(=O)CNC(=O)[C@H](CC(=O)O)NC(=O)[C@H](CO)NC(=O)CNC(=O)[C@H](CO)NC(=O)CNC(=O)[C@@H]4CSSC[C@H](NC(=O)[C@H](CC(=O)O)NC(=O)[C@H](CO)NC(=O)[C@H](CC(=O)O)NC(=O)[C@H](CCCNC(=N)N)NC(=O)[C@H](CCCNC(=N)N)NC(=O)[C@H](CSSC[C@H](NC1=O)C(=O)N[C@@H](CCC(N)=O)C(=O)NCC(=O)N[C@@H](CC(N)=O)C(=O)NCC(=O)N[C@@H](Cc1ccc(O)cc1)C(=O)N4)NC(=O)[C@H](CCCCN)NC(=O)[C@H](CCCCN)NC(=O)[C@H](CC(C)C)NC(=O)[C@H]([C@@H](C)CC)NC(=O)[C@H](CCCNC(=N)N)NC(=O)[C@@H]1CCCN1C3=O)C(=O)N1CCC[C@H]1C(=O)N[C@@H](CO)C(=O)N[C@@H](C)C(=O)N2 | Non-Toxic | Non-Toxic | Non-Toxic | Non-Toxic
10 | Active | Stable |  | CC[C@H](C)[C@@H]1NC(=O)[C@H](CCCNC(=N)N)NC(=O)[C@@H]2CCCN2C(=O)[C@@H]2CSSC[C@@H]3NC(=O)[C@H](C)NC(=O)CNC(=O)[C@@H]4CCCN4C(=O)[C@@H]4CSSC[C@H](NC(=O)[C@H](Cc5ccc(O)cc5)NC(=O)CNC(=O)[C@H](CC(N)=O)NC(=O)CNC(=O)[C@H](CCCNC(=N)N)NC(=O)[C@H](CSSC[C@H](NC(=O)[C@H](CCCCN)NC(=O)[C@H](CCCCN)NC(=O)[C@H](CC(C)C)NC1=O)C(=O)N[C@@H](CCCNC(=N)N)C(=O)N[C@@H](CCCNC(=N)N)C(=O)N[C@@H](CC(=O)O)C(=O)N[C@@H](CO)C(=O)N[C@@H](CC(=O)O)C(=O)N4)NC(=O)[C@H](C(C)C)NC3=O)C(=O)NCC(=O)N[C@@H](CO)C(=O)NCC(=O)N[C@@H](CO)C(=O)N[C@@H](CC(=O)O)C(=O)NCC(=O)NCC(=O)N[C@@H](C)C(=O)N2 | Non-Toxic | Non-Toxic | Non-Toxic | Non-Toxic
